An excerpt weighted towards active compounds, which were near 1.6% of everything screened.
PKA-R2B act = PKA-R2B complex activation; 340,000 compounds, 0.079% hits; PKA-R2B holoenzyme dissociation, Cy5-IP20 fluorescence polarization; R2B truncated from residue 108, S112A mutant; 0% DMSO only, 100% 113 µM cGMP; activation, % at 11.4 µM; AID 504700; P22694+P31323;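 active = activation above a cutoff set at the mean over all compounds plus 3 SD, cut at about 18% in these data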;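 note: higher means more holoenzyme dissociation and a rise in polarization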
Target sequence (P31323 whole entry, looked up, other chains not shown, the tested form may be a part): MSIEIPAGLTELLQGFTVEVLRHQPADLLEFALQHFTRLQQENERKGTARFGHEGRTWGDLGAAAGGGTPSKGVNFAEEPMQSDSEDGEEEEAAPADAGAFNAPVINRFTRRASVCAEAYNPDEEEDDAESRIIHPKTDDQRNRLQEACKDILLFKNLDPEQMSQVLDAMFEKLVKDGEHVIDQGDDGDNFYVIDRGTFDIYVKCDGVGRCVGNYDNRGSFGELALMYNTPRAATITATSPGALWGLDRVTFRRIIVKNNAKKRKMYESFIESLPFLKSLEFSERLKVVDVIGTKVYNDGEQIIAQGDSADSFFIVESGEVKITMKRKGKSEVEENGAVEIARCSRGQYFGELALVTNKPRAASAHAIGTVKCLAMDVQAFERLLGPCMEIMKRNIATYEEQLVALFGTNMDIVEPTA
NR2E3 ag-1 = human photoreceptor-specific nuclear receptor agonism | Q9Y5X4 | CHO-S Gal4-NCOR/VP16-NR2E3 two-hybrid, luciferase | inhibition of corepressor binding, % at 3.98 µM | 360,000 compounds, 0.35% hits;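 active = inhibition above the mean of all tested compounds plus 3 SD, cut at about 70% in these data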;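 note: higher means lower luciferase signal from less NR2E3 corepressor binding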
NR2E3 ag-2 = agonists of human nuclear receptor NR2E3. Q9Y5X4. GST-NR2E3/biotin-RetCOR TR-FRET, 1536-well. inhibition of corepressor binding, % at 4.78 µM. 320,000 compounds, 0.12% hits. AID 2300;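 active = percent inhibition above the cutoff of mean plus 3 SD of all tested compounds, set per screening campaign, cut at about 20% in these data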
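system = GST-tagged NR2E3 plus biotinylated RetCOR corepressor | input = 1.35 nM GST-NR2E3 | also added = 7 nM biotin-RetCOR | schedule = 5 h incubation at 4 °C | measured by = TR-FRET with europium anti-GST and streptavidin-D2, 340 nm excitation | read-out = percent loss of FRET ratio relative to control wells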
PG9 binder = binds the HIV-1 gp120 antibody PG9; 360,000 compounds, 0.43% hits; TR-FRET gp120-PG9 antibody binding; inhibition, % at 6.7 µM; in the data active = inhibition above about 8.5%
PKA-R1A activ = activates the PKA-R1A holoenzyme complex; PKA-R1A dissociation, Cy5-IP20 fluorescence polarization; scaled: DMSO 0%, 113 µM cGMP 100%; activation, % at 11.4 µM; 340,000 compounds, 0.083% hits;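 active = percent activation above the mean of all tested compounds plus 3 SD, cut at about 19% in these data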;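 note: higher means more PKAc released from R1A so a rise in polarization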
NR1D1 modulator = Rev-erb alpha (human) modulation. P20393. Rev-erbα–FITC-DNA binding, fluorescence polarization, 90 min. activity, % at 10 µM. 370,000 compounds, 0.79% hits. AID 1259318;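 active = activity above about 14%, limit read from the data; passing the limit was not always enough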
NR1D1 mod conf = Rev-erb alpha (human) modulation, hit confirmation. shares compounds with NR1D1 modulator. Rev-erb alpha FITC-DNA binding, fluorescence polarization, 90 min. activation, % at 25 µM. 3,000 compounds, 61% hits. AID 1259319;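 active = activation at or above a set limit, or at least 3 SD above the negative control mean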
RORg counter = affects RORgamma DNA binding in a Rev-erb alpha counter-screen | purified RORgamma protein-FITC-DNA binding, fluorescence polarization | 910 compounds, 8% hits | AID 1259320 | IC50, µM | shares compounds with NR1D1 modulator;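 active = Compounds whose fitted half-maximal concentration for disrupting protein-DNA binding is below 10 micromolar; the record names Rev-erb in its text, so the target is in doubt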
A number is an active result; – = inactive; · = no result shown.

SMILES | PKA-R2B act | NR2E3 ag-1 | NR2E3 ag-2 | PG9 binder | PKA-R1A activ | NR1D1 modulator | NR1D1 mod conf | others
CN(C)c1ccc(C(=O)NCCc2ccccc2-c2ccccc2CCC(=O)NCc2ccccc2)cc1 | · | · | · | · | · | – | ·
CC(=O)OCC(=O)[C@@]1(OC(C)=O)[C@@H](C)CC2C3C[C@H](F)C4=CC(=O)C=C[C@]4(C)[C@@]3(F)[C@@H](O)C[C@@]21C (some centres not stated) | · | · | · | · | · | – | ·
COc1ccc(-c2nsc3c(N4CCN(S(=O)(=O)c5ccccc5F)CC4)ncnc23)cc1 | – | – | – | – | – | 32 | –
COc1ccc(OC)c(-c2cc(C(=O)Nc3cc(C)n(Cc4ccc(Cl)cc4)n3)no2)c1 | – | – | – | – | – | 15.6 | –
CC(C)OC(=O)C1=CNCC(C)(C)c2c1[nH]c1cc(F)ccc21 | · | · | · | · | · | – | ·
Cc1cc(-c2cccc([N+](=O)[O-])c2)nc2ccc3ccccc3c12 | – | – | – | – | – | 37.7 | 42.4 | RORg counter=–
c1ccc([C@@H]2CCNC[C@H]2COc2ccc3c(c2)OCO3)cc1 | · | · | · | · | · | – | ·
CCOC(=O)c1sc(NC(=O)c2ccc(S(=O)(=O)N(C)C)cc2)nc1C | – | – | – | – | – | 36 | 38 | RORg counter=–
O=C(NC1CCC1)c1ccc(C#Cc2cccc(F)c2)nc1 | · | · | · | · | · | – | ·
Cc1n[nH]c(=S)n(NC(=O)/C=C/C(=O)Nn2c(=S)[nH]nc(C)c2=O)c1=O | – | – | · | – | – | – | ·
CS(=O)(=O)/C(C#N)=C/c1cccn1S(=O)(=O)c1ccccc1 | – | – | – | – | – | – | ·
CC(C)(C)c1ccc(-c2n[nH]c(=S)n2Cc2ccccc2)cc1 | – | – | – | – | – | – | ·
O=C(c1ccccc1)N1CCC2CCN(S(=O)(=O)c3ccccc3)CC21 (configuration not stated) | · | · | · | – | · | – | ·
CC(C)(C)c1nc(SCC(=O)Nc2ccc(N3CCOCC3)cc2)c2ccccc2n1 | – | – | – | – | – | 53 | 17
CC(C)c1[nH]nc2c1C(c1ccc3c(c1)OCO3)NC2=O (configuration not stated) | · | · | · | – | · | 22 | –
COC(=O)c1sc(NC(=O)C(C)C)c(C(=O)OC)c1C | – | – | – | – | – | 21.6 | –
COc1cc(-c2cc(C(=O)Nc3cccc(S(=O)(=O)N(C)C)c3)c3ccccc3n2)cc(OC)c1OC | – | – | – | – | – | 15.2 | –
Cc1cc(Br)ccc1NC(=O)c1sc2ncnc(N3CCN(c4ccccn4)CC3)c2c1C | – | – | – | – | – | 69.1 | –
N#Cc1ccc(C23CC4(C2)[C@H](CN(Cc2cccnc2)[C@@H]4c2ccccc2)C3c2ccccc2)cc1 (some centres not stated) | – | – | – | – | – | 23 | 29
Nc1nc2cc3c(cc2cc1C(=O)NCc1cccnc1)OCO3 | · | · | · | – | · | – | ·
COc1ccc(-n2ncc3c2CC(C)(C)CC3NC(=O)CN2CCOC2=O)cc1 (configuration not stated) | – | – | · | – | – | – | ·
CCOC(=O)c1c(NC2=NS(=O)(=O)c3ccccc32)sc2c1CCC(C)C2 (configuration not stated) | – | – | – | – | – | 41 | –
COc1ccc(NC(=O)c2cc3nc(-c4ccccc4)cc(-c4ccccc4)n3n2)c(OC)c1 | – | – | – | – | – | 21.2 | –
Cc1cc(C)c(N=C2SCC(=O)N2Cc2ccco2)c(C)c1 | – | – | – | – | – | 43 | 37 | RORg counter=–
CCCCCCCCN1C(=O)[C@@H](CC(=O)NCc2ccc(OC)c(OC)c2)C[C@@]2(C(=O)OC)C1=C[C@H](C(C)C)O[C@@H]2C1CC1 | · | · | · | · | · | – | ·
Cc1ccc(S(=O)(=O)N2CCCC2C(c2ccccc2O)c2cn(C)c3ccccc23)cc1 (configuration not stated) | · | · | · | · | · | – | ·
CNC(=O)c1cc2cc(Cc3ccccc3Cl)ccc2oc1=O | – | – | – | – | – | – | ·

Screens deposited in PubChem by several laboratories.
